# Measured values gathered from unrelated publications.
# Lines come from different studies, so protocols differ.
# Effect on: enzyme activity
# Action: inhibitor
# BTK: Tyrosine-protein kinase BTK (BTK, Homo sapiens, UniProt Q06187)
Compound,target,assay,conditions,inhibition [%]
COc1cc2ncnc(Nc3ccc(Oc4ccccc4)cc3C)c2cc1OC,BTK,,1 µM,71
CC/C(=N\NC(=O)NCc1cccc(O)c1)c1ccc(O)c(C)c1O,"Tyrosine-protein kinase BTK (BTK, Homo sapiens, UniProt Q06187, C481S)",,0.1 µM,-1.8
CNC(=O)c1cc(Oc2ccc(NC(=O)Nc3ccc(Cl)c(C(F)(F)F)c3)cc2)ccn1,BTK,,0.3 µM,1
CC#CC(=O)N1CCC[C@H]1c1nc(-c2ccc(C(=O)Nc3ccccn3)cc2)c2c(N)nccn12,BTK,radiometric,0.1 µM,83
Cc1ccc(Nc2nccc(N(C)c3ccc4c(C)n(C)nc4c3)n2)cc1S(N)(=O)=O,BTK,,10 µM,72
CNCc1ccc(-c2cc(-c3nc(-c4ccc(S(=O)(=O)C(C)C)cc4)cnc3N)on2)cc1,BTK,,2 µM,6
C=CC(=O)Nc1cc(Nc2nccc(Nc3cc(Cl)c(F)cc3C(C)(C)O)n2)c(OC)cc1N1CC[C@@H](N(C)C)C1,BTK,,1 µM,96
CCN(CC)CCNC(=O)c1c(C)[nH]c(/C=C2\C(=O)Nc3ccc(F)cc32)c1C,BTK,,10 µM,85
CCCS(=O)(=O)Nc1ccc(F)c(C(=O)c2c[nH]c3ncc(-c4ccc(Cl)cc4)cc23)c1F,BTK,,1 µM,< 10
COc1cc2nccc(Oc3ccc(NC(=O)c4c5n(n(-c6ccc(F)cc6)c4=O)CCCC5)cc3)c2cc1OC,BTK,,0.1 µM,-7
O=C(CSc1nc2nccnc2c(=O)n1CCc1ccccc1)Nc1nccs1,BTK,,10 µM,4
CN(C)C1CCN(CC#Cc2nn(C3CCCC3)c3nc(NCc4ccccc4)ncc23)C1 (stereo not drawn),BTK,FRET,0.1 µM,8
